System: Felis catus
Test: Reduction of the integrated electromyographic response by 50% in cat after intravenous administration
Type: functional
Procedure, shortened: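 Intercollicular decerebration of cats (midbrain sectioned between colliculi) under halothane, anesthesia then stopped; ≥1 h later, integrated EMG of quadriceps recorded in response to controlled stretches. Drug infused iv in saline in graded doses, stretch response repeated; dose (μmol/kg iv) reducing stretch response by 50% determined.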

Compound | Activity A
CCCCC(=O)c1ccc2c(c1)/C(=C\C(C)CN(C)C)c1ccccc1S2 (configuration not stated) | 3.29 µM/kg
CC(=O)c1ccc2c(c1)N(CCCN(C)C)c1ccccc1S2 [ACEPROMAZINE] | 0.03 µM/kg
CN(C)CC/C=C1/c2ccccc2C=Cc2ccc(Cl)cc21 | 4.01 µM/kg
CCCC(=O)c1ccc2c(c1)/C(=C\C(C)CN(C)C)c1ccccc1S2 (configuration not stated) | 1.22 µM/kg
CCC(=O)c1ccc2c(c1)/C(=C\C(CC)CN(C)C)c1ccccc1S2 (configuration not stated) | 4.14 µM/kg
CCC(=O)c1ccc2c(c1)/C(=C\CCN1CCOCC1)c1ccccc1S2 | 0.27 µM/kg
CC(=O)c1ccc2c(c1)/C(=C\CCN(C)C)c1cc(Cl)ccc1S2 (stereo in doubt; 32) | 0.81 µM/kg
CC(=O)c1ccc2c(c1)/C(=C\CCN(C)C)c1ccccc1S2 | 0.54 µM/kg
CCCC(=O)c1ccc2c(c1)N(CC(C)CN(C)C)c1ccccc1S2 (configuration not stated) | 0.65 µM/kg
CN(C)CCCN1c2ccccc2Sc2ccc(Cl)cc21 [CHLORPROMAZINE] | 0.25 µM/kg
CCC(=O)c1ccc2c(c1)/C(=C\CCN1CCN(C)CC1)c1ccccc1S2 | 0.67 µM/kg
CC(/C=C1/c2ccccc2Sc2ccc(C(=O)C(C)C)cc21)CN(C)C (configuration not stated) | 0.67 µM/kg
CC(=O)c1ccc2c(c1)N(CC(C)CN(C)C)c1cc(Cl)ccc1S2 (configuration not stated) | 0.32 µM/kg
CC(CN1c2ccccc2Sc2ccc(S(=O)(=O)N(C)C)cc21)N(C)C (configuration not stated) [FONAZINE] | 4.67 µM/kg
CCC(=O)c1ccc2c(c1)/C(=C\CCN(C)C)c1ccccc1S2 (stereo in doubt; 35) | 0.45 µM/kg
CCC(=O)c1ccc2c(c1)/C(=C\C(C)CN(C)C)c1ccccc1S2 (configuration not stated) | 0.52 µM/kg
CC(=O)c1ccc2c(c1)C(CCCN(C)C)c1ccccc1S2 (configuration not stated) | 0.9 µM/kg
CN(C)CC/C=C1/c2ccccc2Sc2ccc(Cl)cc21 [CHLORPROTHIXENE] | 0.39 µM/kg

System: Felis catus
Test: Reduction of the integrated electromyographic response by 50% in cat after peroral administration
Type: functional

Compound | Activity B
CC(=O)c1ccc2c(c1)N(CCCN(C)C)c1ccccc1S2 [ACEPROMAZINE] | 1 µM/kg
CN(C)CC/C=C1/c2ccccc2C=Cc2ccc(Cl)cc21 | >6.1 µM/kg
CC(=O)c1ccc2c(c1)/C(=C\CCN(C)C)c1ccccc1S2 | <5.4 µM/kg
CCCC(=O)c1ccc2c(c1)N(CC(C)CN(C)C)c1ccccc1S2 (configuration not stated) | 1.2 µM/kg
CN(C)CCCN1c2ccccc2Sc2ccc(Cl)cc21 [CHLORPROMAZINE] | 2 µM/kg
CC(=O)c1ccc2c(c1)N(CC(C)CN(C)C)c1cc(Cl)ccc1S2 (configuration not stated) | 1 µM/kg
CC(CN1c2ccccc2Sc2ccc(S(=O)(=O)N(C)C)cc21)N(C)C (configuration not stated) [FONAZINE] | 8.1 µM/kg
CCC(=O)c1ccc2c(c1)/C(=C\CCN(C)C)c1ccccc1S2 (stereo in doubt; 35) | 1.9 µM/kg
CCC(=O)c1ccc2c(c1)/C(=C\C(C)CN(C)C)c1ccccc1S2 (configuration not stated) | >5.2 µM/kg
CN(C)CC/C=C1/c2ccccc2Sc2ccc(Cl)cc21 [CHLORPROTHIXENE] | 2.1 µM/kg

System: Felis catus
Test: Dose of compound to reduce the integrated electromyographic response by 50% in cat after peroral administration; Range is 5.5-13.7
Type: functional

Compound | Activity B
CC(=O)c1ccc2c(c1)C(CCCN(C)C)c1ccccc1S2 (configuration not stated) | 5.5 µM/kg

System: Mus musculus
Test: Reduction of locomotor activity count to 50% of the control in mouse after oral administration
Type: functional
Procedure, shortened: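 Mouse locomotor activity by Dews method, modified: drug given orally, activity measured for 5 min starting 1 h later. Dose (μmol/kg po) reducing locomotor activity count to 50% of control determined.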

Compound | Locomotor activity
CCCCC(=O)c1ccc2c(c1)/C(=C\C(C)CN(C)C)c1ccccc1S2 (configuration not stated) | 132 µM/kg
CC(=O)c1ccc2c(c1)N(CCCN(C)C)c1ccccc1S2 [ACEPROMAZINE] | 11 µM/kg
CN(C)CC/C=C1/c2ccccc2C=Cc2ccc(Cl)cc21 | 103 µM/kg
CCCC(=O)c1ccc2c(c1)/C(=C\C(C)CN(C)C)c1ccccc1S2 (configuration not stated) | 195 µM/kg
CCC(=O)c1ccc2c(c1)/C(=C\C(CC)CN(C)C)c1ccccc1S2 (configuration not stated) | 280 µM/kg
CCC(=O)c1ccc2c(c1)/C(=C\CCN1CCOCC1)c1ccccc1S2 | 125 µM/kg
CC(=O)c1ccc2c(c1)/C(=C\CCN(C)C)c1cc(Cl)ccc1S2 (stereo in doubt; 32) | 96 µM/kg
CC(=O)c1ccc2c(c1)/C(=C\CCN(C)C)c1ccccc1S2 | 33 µM/kg
CCCC(=O)c1ccc2c(c1)N(CC(C)CN(C)C)c1ccccc1S2 (configuration not stated) | 136 µM/kg
CN(C)CCCN1c2ccccc2Sc2ccc(Cl)cc21 [CHLORPROMAZINE] | 39 µM/kg
CCC(=O)c1ccc2c(c1)/C(=C\CCN1CCN(C)CC1)c1ccccc1S2 | 42 µM/kg
CC(/C=C1/c2ccccc2Sc2ccc(C(=O)C(C)C)cc21)CN(C)C (configuration not stated) | 145 µM/kg
CC(=O)c1ccc2c(c1)N(CC(C)CN(C)C)c1cc(Cl)ccc1S2 (configuration not stated) | 161 µM/kg
CC(CN1c2ccccc2Sc2ccc(S(=O)(=O)N(C)C)cc21)N(C)C (configuration not stated) [FONAZINE] | 860 µM/kg
CCC(=O)c1ccc2c(c1)/C(=C\CCN(C)C)c1ccccc1S2 (stereo in doubt; 35) | 339 µM/kg
CCC(=O)c1ccc2c(c1)/C(=C\C(C)CN(C)C)c1ccccc1S2 (configuration not stated) | 261 µM/kg
CC(=O)c1ccc2c(c1)C(CCCN(C)C)c1ccccc1S2 (configuration not stated) | 57 µM/kg
CN(C)CC/C=C1/c2ccccc2Sc2ccc(Cl)cc21 [CHLORPROTHIXENE] | 11 µM/kg

System: not listed separately
Test: Ratio of motor activity and activity A
Type: functional

Compound | Ratio
CCCCC(=O)c1ccc2c(c1)/C(=C\C(C)CN(C)C)c1ccccc1S2 (configuration not stated) | 40
CC(=O)c1ccc2c(c1)N(CCCN(C)C)c1ccccc1S2 [ACEPROMAZINE] | 393
CN(C)CC/C=C1/c2ccccc2C=Cc2ccc(Cl)cc21 | 26
CCCC(=O)c1ccc2c(c1)/C(=C\C(C)CN(C)C)c1ccccc1S2 (configuration not stated) | 160
CCC(=O)c1ccc2c(c1)/C(=C\C(CC)CN(C)C)c1ccccc1S2 (configuration not stated) | 68
CCC(=O)c1ccc2c(c1)/C(=C\CCN1CCOCC1)c1ccccc1S2 | 463
CC(=O)c1ccc2c(c1)/C(=C\CCN(C)C)c1ccccc1S2 | 60
CCCC(=O)c1ccc2c(c1)N(CC(C)CN(C)C)c1ccccc1S2 (configuration not stated) | 209
CCC(=O)c1ccc2c(c1)/C(=C\CCN1CCN(C)CC1)c1ccccc1S2 | 43
CC(/C=C1/c2ccccc2Sc2ccc(C(=O)C(C)C)cc21)CN(C)C (configuration not stated) | 216
CC(=O)c1ccc2c(c1)N(CC(C)CN(C)C)c1cc(Cl)ccc1S2 (configuration not stated) | 506
CC(CN1c2ccccc2Sc2ccc(S(=O)(=O)N(C)C)cc21)N(C)C (configuration not stated) [FONAZINE] | 184
CCC(=O)c1ccc2c(c1)/C(=C\C(C)CN(C)C)c1ccccc1S2 (configuration not stated) | 501
CC(=O)c1ccc2c(c1)C(CCCN(C)C)c1ccccc1S2 (configuration not stated) | 63
CN(C)CC/C=C1/c2ccccc2Sc2ccc(Cl)cc21 [CHLORPROTHIXENE] | 28
